{"source": "PubChem BioAssay AID463079", "about": "(The Scripps Research Institute Molecular Screening Center, 2010)", "note": "The whole screen tested about 330,000 compounds, of which about 2,000 (0.61%) were called active.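 How the source made its calls: active means inhibition above that plate's mean sample inhibition plus 3 SD (cut at about 26% in these data); inactive means the rest.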 Only a selection was taken, and actives are over-represented in it overall."}
{"assay": "nonselective Gq signaling inhibition in CHO cells – cell-based, fluorescence, Fluo-8 calcium dye, counter-screen for OX1R antagonist project, primary screen (AID 463079);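 further: 0% = ATP-challenged DMSO wells and 100% = DMSO wells without ATP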", "conditions": "parental CHO-K1, ATP-induced calcium, Fluo-8 fluorescence; at 5.6 µM; hits give high values", "outline": "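Material: parental CHO cells / Compound: single nominal dose of 5.6 µM per compound / Signal: Fluo-8 fluorescence / Replicates: singlicate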"}
{"compound": "COCCCNC(=O)CN1C(=O)CSc2ccc(S(=O)(=O)N3CCOCC3)cc21", "inhibition": "-10.9% (inactive)"}
{"compound": "Cc1nc2nc(CSc3nc4ccccc4s3)cc(=O)n2[nH]1", "inhibition": "-18.4% (inactive)"}
{"compound": "Cc1ccc(S(=O)(=O)NC(=O)Nc2nc(-c3ccc(F)c(F)c3)cs2)cc1", "inhibition": "13.3% (inactive)"}
{"compound": "Cc1ccc2cccc(O)c2[n+]1[O-]", "inhibition": "-4.21% (inactive)"}
{"compound": "Cc1ccc(-c2nnn(CC(=O)N(CCO)C(C(=O)NC(C)(C)C)c3ccncc3)n2)cc1", "note": "(stereo not given)", "inhibition": "-17.6% (inactive)"}
{"compound": "CCOC(=O)N1CCN(C(=O)CSc2nc(=O)n3cccc(C)c3n2)CC1", "inhibition": "-15.5% (inactive)"}
{"compound": "CCC(C)N(C(=O)CSc1nnnn1-c1ccccc1OC)C1CCS(=O)(=O)C1", "note": "(stereo not given)", "inhibition": "-20% (inactive)"}
{"compound": "CSc1sc(C)cc1C1C(C#N)=C(N)N(c2cccnc2)C2=C1C(=O)CCC2", "note": "(stereo not given)", "inhibition": "-13.3% (inactive)"}
{"compound": "CCOc1cccc(C(=O)Nc2nnc(-c3cccs3)s2)c1", "inhibition": "-10.2% (inactive)"}
{"compound": "Cc1ccc(C(=O)OC2CCCN(C)C2)cc1", "note": "(stereo not given)", "inhibition": "-15% (inactive)"}
{"compound": "COc1cc(C2OC(c3cc(OC)c(OC)c(OC)c3)C(C)C2C)cc(OC)c1OC", "note": "(stereo not given)", "inhibition": "-16.8% (inactive)"}
{"compound": "CCc1cc2c(=O)c(-c3ccon3)c(N)oc2cc1OC", "inhibition": "-10.2% (inactive)"}
{"compound": "CC[C@]12c3[nH]c4cc(CCC(=O)N(C)C)ccc4c3CCN1C(=O)[C@@H](CC(=O)NCCCN(C)C)C[C@@H]2C(=O)N1CCN(C(=O)c2ccco2)CC1", "inhibition": "-12.2% (inactive)"}
{"compound": "Cc1cc2oc(=O)cc(-c3ccccc3)c2c(C)c1-c1ccc(OC(F)(F)F)cc1", "inhibition": "-24% (inactive)"}
{"compound": "C/C(=N\\NC(=O)Cc1ccccc1[N+](=O)[O-])c1cccnc1", "inhibition": "-2.78% (inactive)"}
{"compound": "CCCCCCCCCCOC(=O)Cn1c(COc2ccc(C)cc2)[n+](C)c2ccccc21", "inhibition": "78.8% (active)"}
{"compound": "CCOC(=O)N1CCC(=NNC(N)=O)CC1", "inhibition": "-14.6% (inactive)"}
{"compound": "Oc1c(Cl)cc(Cl)c(Cl)c1Cc1c(O)c(Cl)cc(Cl)c1Cl", "inhibition": "70.6% (active)"}
{"compound": "CCN1CCN(c2ccc(NC(=O)c3cnccn3)cc2)CC1", "inhibition": "-2.98% (inactive)"}
{"compound": "CCOC(=O)N1CCN(C(=O)c2ccc(S(=O)(=O)Nc3cccc(C(F)(F)F)c3)cc2)CC1", "inhibition": "10.1% (inactive)"}
{"compound": "CC(=O)c1c(C)[nH]c(C(=O)COC(=O)c2cccc(S(=O)(=O)N(C)c3ccccc3)c2)c1C", "inhibition": "74.8% (active)"}
{"compound": "C=CCOc1cccc(C2C(C(=O)c3ccc(C)o3)=C(O)C(=O)N2c2nnc(C)s2)c1", "note": "(stereo not given)", "inhibition": "35.4% (active)"}
{"compound": "COc1ccc(OC)c(-c2csc(NC(=O)COC(=O)C3CC3)n2)c1", "inhibition": "-16.7% (inactive)"}
{"compound": "COc1ccc(/C=C/C(=O)Nc2c(C)nn(C)c2C)cc1COc1ccc(Br)cc1", "inhibition": "13.3% (inactive)"}
{"compound": "CSc1nccc(NC(=O)c2ccc(C(C)(C)C)cc2)n1", "inhibition": "33.6% (active)"}
{"compound": "O=C(NCC(=O)N1CCCC(C(F)(F)F)C1)c1ccccc1F", "note": "(stereo not given)", "inhibition": "-5.99% (inactive)"}
{"compound": "CN(c1ccccc1)S(=O)(=O)c1cc(C(=O)N2CCN(c3ncccn3)CC2)ccc1Cl", "inhibition": "-18.9% (inactive)"}
{"compound": "C[C@H](NC(=O)OC(C)(C)C)c1nnc(SCC(=O)Nc2ccc(Br)cc2)o1", "inhibition": "-14.8% (inactive)"}
{"compound": "N#C/C(=C\\c1ccccc1)c1n[nH]c(Cn2cncn2)n1", "inhibition": "-15.2% (inactive)"}
{"compound": "COc1ccc(C)cc1S(=O)(=O)N1CCN(S(=O)(=O)c2cc(C(=O)O)ccc2C)CC1", "inhibition": "-11.5% (inactive)"}
{"compound": "CC(C)Sc1nnc([C@H](Cc2ccccc2)NC(=O)OC(C)(C)C)o1", "inhibition": "-15.8% (inactive)"}
{"compound": "C=CCSc1nsc(NC(=O)Nc2cccc(C(C)=O)c2)n1", "inhibition": "46.6% (active)"}
{"compound": "COc1ccccc1CNS(=O)(=O)c1c(C)[nH]c(C)c1C(=O)N1CCCCC1", "inhibition": "-7.23% (inactive)"}
{"compound": "O=C(Cc1c(F)cccc1Cl)Nc1ncc([N+](=O)[O-])s1", "inhibition": "3.65% (inactive)"}
{"compound": "CCN(CC)S(=O)(=O)c1ccc(N(C)Cc2cccc(OC)c2OC)nc1", "inhibition": "28.5% (inactive)"}
{"compound": "CCOC(=O)C1CCN(CC(=O)Nc2ccc(OC)c(S(=O)(=O)N3CCCCC3)c2)CC1", "inhibition": "-13.3% (inactive)"}
{"compound": "O=c1c2ccccc2nc2n1C(CSCc1ccccc1)CS2", "note": "(stereo not given)", "inhibition": "2.02% (inactive)"}
{"compound": "Cc1ccc(S(=O)(=O)N2CCN(C(=O)COC(=O)c3c(C)noc3C)CC2)c(C)c1", "inhibition": "-5.91% (inactive)"}
{"compound": "O=C(CSc1ncn[nH]1)Nc1nc(-c2cccc([N+](=O)[O-])c2)cs1", "inhibition": "29.9% (active)"}
{"compound": "CN(C)CCCNC(=S)N1CCN(c2nc(-c3ccccc3)cs2)CC1", "inhibition": "-5.41% (inactive)"}
{"compound": "CCOC(=O)c1c(C)[nH]c(C(=O)OCC(=O)c2ccc(OC)cc2OC)c1C", "inhibition": "-26.3% (inactive)"}
{"compound": "CC1(C)C2CCC1(C)C(OC(=O)c1ccc(O)cc1)C2", "note": "(stereo not given)", "inhibition": "76.2% (active)"}
{"compound": "CCOC(=O)[C@H]1[C@H]2COc3ccccc3[C@@H]2N2C(=O)CN(Cc3ccccc3)C(=O)[C@@]12C", "inhibition": "-31.8% (inactive)"}
{"compound": "CCCCCNC(=O)C1c2ccccc2Oc2ccccc21", "inhibition": "-8.91% (inactive)"}
{"compound": "COc1cc(SC#N)ccc1N=Cc1c(C)[nH]n(-c2ccc(C)cc2)c1=O", "inhibition": "96.8% (active)"}
{"compound": "COc1cc(CC(=O)NCc2cccs2)cc(OC)c1OC", "inhibition": "-12.1% (inactive)"}
{"compound": "Cc1ccc2c(c1)NC(=O)[C@@]1(C)[C@@H](c3ccccc3)[C@H]3COc4ccc(Cl)cc4[C@@H]3N1C2=O", "inhibition": "-11.9% (inactive)"}
{"compound": "CC(NC(=O)C1CCCN(S(=O)(=O)c2ccc(-n3cnnn3)cc2)C1)c1ccc(F)cc1", "note": "(stereo not given)", "inhibition": "-12.5% (inactive)"}
{"compound": "Cc1cccc(C(=O)OCC(=O)Nc2sc3c(c2C#N)CCC3)c1", "inhibition": "-1.94% (inactive)"}
{"compound": "CCc1ccc2ncc(C(=O)c3ccccc3)c(N3CCOCC3)c2c1", "inhibition": "-4.24% (inactive)"}
{"compound": "CCCOc1ccc(Cc2c(O)nc(N)[nH]c2=O)cc1C", "inhibition": "-2.86% (inactive)"}
{"compound": "CC(C)CC(=O)N=C1SC2CS(=O)(=O)CC2N1CCc1ccccc1", "note": "(stereo not given)", "inhibition": "-2.34% (inactive)"}
{"compound": "CC(C)OCCCNc1ncnc2c1[nH]c1ccc(F)cc12", "inhibition": "58.6% (active)"}
{"compound": "CC(=O)c1c(C)n(-c2ccc(N(C)C)cc2)c2ccc(OCC(N)=O)cc12", "inhibition": "-2.26% (inactive)"}
{"compound": "CC(OC(=O)/C=C/c1ccccc1)C(=O)Nc1ccc(C(N)=O)cc1", "note": "(stereo not given)", "inhibition": "-8.76% (inactive)"}
{"compound": "CC(C)Cc1cc(C(=O)NCCc2ccccc2)no1", "inhibition": "-2.04% (inactive)"}
{"compound": "CN1CCc2nc(SC(C(=O)O)c3ccccc3)c(C#N)c(-c3cccs3)c2C1", "note": "(stereo not given)", "inhibition": "-2.58% (inactive)"}
{"compound": "O=C(Nc1cccc(Br)c1)c1ccc2snnc2c1", "inhibition": "17.8% (inactive)"}
{"compound": "CCOc1ccccc1OCC(=O)Nc1ccccc1C(=O)NC1CC1", "inhibition": "14.9% (inactive)"}
{"compound": "O=C(COC(=O)[C@H](Cc1ccccc1)NC(=O)c1cccs1)Nc1cc(F)ccc1F", "inhibition": "-7.13% (inactive)"}
{"compound": "CC(=O)c1c(C)[nH]c(C(=O)COC(=O)c2cccs2)c1C", "inhibition": "-6.37% (inactive)"}
{"compound": "COCCCNC(=O)c1ccc(CNS(=O)(=O)c2ccc(NC(C)=O)cc2)cc1", "inhibition": "-6.87% (inactive)"}
{"compound": "O=[N+]([O-])/C=C/c1ccc2c(ccn2Cc2ccccc2)c1", "inhibition": "42% (active)"}
{"compound": "Cc1ccc(NS(=O)(=O)c2ccc(C(C)(C)C)cc2)cn1", "inhibition": "-3.3% (inactive)"}
{"compound": "C=CCC1(CC=C)CCCN1C(=O)c1cc(COc2ccc(-n3cncn3)cc2)on1", "inhibition": "66.2% (active)"}
{"compound": "O=C(c1ccccc1Cl)N(Cc1ccccc1F)N1C(=O)CCCC1=O", "inhibition": "6.42% (inactive)"}
{"compound": "Cc1nc2ccccc2c(=O)n1NC(=O)c1ccccc1", "inhibition": "-3.13% (inactive)"}
{"compound": "O=C(CSc1nc(-c2ccccc2)cs1)Nc1cccc([N+](=O)[O-])c1", "inhibition": "-15.2% (inactive)"}
{"compound": "CC#CC[N+](C)(C)CCCCCC", "inhibition": "-6.39% (inactive)"}
{"compound": "CCOC(=O)c1c(CN2CCOCC2)n(-c2ccccc2)c2ccc(O)cc12", "inhibition": "-10.2% (inactive)"}
{"compound": "CC(NC(=S)Nc1ccc(OC(F)F)cc1)c1ccc(F)cc1", "note": "(stereo not given)", "inhibition": "14.7% (inactive)"}
{"compound": "COc1cc(OC)cc(C(=O)N[C@H](C(=O)OCC(=O)NC(C)c2ccccc2)C(C)C)c1", "note": "(stereo not given in full)", "inhibition": "41.6% (active)"}
{"compound": "O=S(=O)(NC1CC2CCC1C2)c1ccc(Cl)cc1", "note": "(stereo not given)", "inhibition": "-7.07% (inactive)"}
{"compound": "CC(=O)c1c(C)oc2ccc(NS(=O)(=O)c3ccccc3)cc12", "inhibition": "-0.19% (inactive)"}
{"compound": "O=[N+]([O-])c1c(NCCO)cc(Sc2nc3ccccc3s2)c2nonc12", "inhibition": "77.3% (active)"}
{"compound": "O=S(N1CCCCCC1)C12CC3CC(CC(C3)C1)C2", "note": "(stereo not given)", "inhibition": "-6.89% (inactive)"}
{"compound": "CCOC(=O)Cc1cc(=O)[nH]c(=O)[nH]1", "inhibition": "-1.68% (inactive)"}
{"compound": "CN(C)c1ccc(/C=C2\\NC(=S)N(Cc3ccccc3)C2=O)cc1", "inhibition": "70.7% (active)"}
{"compound": "NC(N)=N/N=C/c1ccc(OCc2ccc(Cl)cc2Cl)cc1", "inhibition": "64.6% (active)"}
{"compound": "Cc1ccc(NC(=O)CN(C)CC(=O)Nc2cccc(F)c2)cc1[N+](=O)[O-]", "inhibition": "68.4% (active)"}
{"compound": "CCOC(=O)C1CCN(Cc2c(C(=O)N3CCOCC3)nc3c(C)cccn23)CC1", "inhibition": "-3.54% (inactive)"}
{"compound": "O=C(COc1ccc(Cl)cc1)NC(=S)Nc1ccccc1N1CCOCC1", "inhibition": "-32% (inactive)"}
{"compound": "CC(=O)c1c(C)oc2ccc(NS(=O)(=O)c3ccc(C(=O)O)cc3)cc12", "inhibition": "7.03% (inactive)"}
{"compound": "CC(=O)N1CCCc2cc(S(=O)(=O)N3CCCC(C(=O)NCc4ccc(Cl)cc4)C3)ccc21", "note": "(stereo not given)", "inhibition": "-11.9% (inactive)"}
{"compound": "COc1ccc(-c2nnc(SCC(=O)c3ccc4c(c3)OCCO4)o2)cc1", "inhibition": "-4.45% (inactive)"}
{"compound": "O=C(CN1C(=O)NC(Cc2c[nH]c3ccccc23)C1=O)Nc1ccccc1C(F)(F)F", "note": "(stereo not given)", "inhibition": "-8.55% (inactive)"}
{"compound": "CCC(C)NC(=O)C1c2ccccc2Oc2ccccc21", "note": "(stereo not given)", "inhibition": "-11.6% (inactive)"}
{"compound": "Fc1ccc2[nH]c3c(N4CCSCC4)ncnc3c2c1", "inhibition": "58.3% (active)"}
{"compound": "CC[C@]1(C(=O)OC)[C@H]2C(=O)N(Cc3ccccc3)C(=O)[C@H]2[C@H]2CN=C(SCc3ccccc3)N21", "inhibition": "-23.1% (inactive)"}
{"compound": "COc1cc(OC)c(N2CC(C(=O)Nc3cc(Cl)ccc3N3CCOCC3)CC2=O)cc1Cl", "note": "(stereo not given)", "inhibition": "-16.6% (inactive)"}
